Measurements as given in ChEMBL document CHEMBL3425429.
Activity calls are given as the source filed them. The calls are words filed in the database; no cut-off is given here.

Legend:
HepG2 = test: cells; conditions: Homo sapiens, HepG2, 72 h
MDA-MB-231 [1] = test: cells; conditions: Homo sapiens, MDA-MB-231, 72 h
[2] = target: Proto-oncogene tyrosine-protein kinase Src (Homo sapiens, UniProt P12931)
MDA-MB-231 [3] = test: Antimigratory activity against human MDA-MB-231 cells at 0.03 to 0.3 uM after 20 hrs by wound healing assay; format: functional, cell-based
In short: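 MDA-MB-231 monolayers grown to confluence, scratched with a sterile pipet tip, rinsed with saline, then kept in DMEM containing vehicle or compound; wound images taken after 20 h and analysed.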

MDA-MB-231 [4] = test: Antiinvasive activity against human MDA-MB-231 cells at 0.1 uM after 24 hrs by transwell assay; format: functional, cell-based
MDA-MB-231 [5] = test: Cell cycle arrest in human MDA-MB-231 cells assessed as accumulation at G0/G1 phase at 0.3 uM after 24 to 48 hrs by flow cytometric analysis; format: functional, cell-based
MDA-MB-231 [6] = test: Antitumor activity against human MDA-MB-231 cells xenografted in SCID mouse assessed as tumor growth inhibition at 40 mg/kg/day administered for 18 days measured every 3 days during compound dosing; format: functional, organism-based
MDA-MB-231 [7] = test: Inhibition of ERK phosphorylation in human MDA-MB-231 cells at 0.001 to 1 uM after 20 hrs by Western blot analysis; format: cell-based
In short: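 MDA-MB-231 cells exposed to a concentration series for 20 h at 37 °C, then washed in ice-cold saline and lysed in RIPA buffer with protease cocktail. Lysates were cleared at 12 000 rpm for 10 min at 4 °C and protein measured by Bradford. Equal protein was run on SDS-PAGE, transferred to PVDF and immunoblotted for phospho-proteins.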

MDA-MB-231 [8] = test: Antiproliferative activity against human MDA-MB-231 cells assessed as inhibition of colony formation at >0.01 uM after 12 days by crystal violet staining-based assay; format: functional, cell-based
In short: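 MDA-MB-231 cells plated at 5000 per well and treated the next day with vehicle or compound, medium refreshed every 4 days; after 12 days, colonies fixed in methanol, crystal violet stained and photographed.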

MDA-MB-231 [9] = test: Induction of apoptosis in human MDA-MB-231 cells assessed as early apoptotic cells at 0.3 uM after 48 hrs by annexin V-FITC/propidium iodide staining-based flow cytometric analysis (reference value: […]); format: functional
MDA-MB-231 [10] = test: Induction of apoptosis in human MDA-MB-231 cells assessed as viable cells at 0.3 uM after 24 hrs by annexin V-FITC/propidium iodide staining-based flow cytometric analysis (reference value: 95.5%); format: functional; conditions: MDA-MB-231, 24 h, read-out: Activity
MDA-MB-231 [11] = test: Effect on AKT phosphorylation in human MDA-MB-231 cells at 0.001 to 1 uM after 20 hrs by Western blot analysis; format: cell-based
In short: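 MDA-MB-231 cells exposed to a concentration series for 20 h at 37 °C, lysed in RIPA with protease inhibitor cocktail, cleared by centrifugation, protein quantified by Bradford, resolved by SDS-PAGE, transferred to PVDF and immunoblotted.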

MDA-MB-231 [12] = test: Induction of apoptosis in human MDA-MB-231 cells assessed as late apoptotic cells at 0.3 uM after 24 hrs by annexin V-FITC/propidium iodide staining-based flow cytometric analysis (reference value: 2.67%); format: functional
MDA-MB-231 [13] = test: Induction of apoptosis in human MDA-MB-231 cells assessed as viable cells at 0.3 uM after 48 hrs by annexin V-FITC/propidium iodide staining-based flow cytometric analysis (reference value: 94.4%); format: functional; conditions: MDA-MB-231, 48 h, read-out: Activity
MDA-MB-231 [14] = test: Induction of apoptosis in human MDA-MB-231 cells assessed as early apoptotic cells at 0.3 uM after 24 hrs by annexin V-FITC/propidium iodide staining-based flow cytometric analysis (reference value: 1.58%); format: functional
MDA-MB-231 [15] = test: Induction of apoptosis in human MDA-MB-231 cells assessed as late apoptotic cells at 0.3 uM after 48 hrs by annexin V-FITC/propidium iodide staining-based flow cytometric analysis (reference value: 4.25%); format: functional
MDA-MB-231 [16] = test: Potency index, ratio of ponatinib IC50 to compound IC50 for human MDA-MB-231 cells; format: functional
MDA-MB-231 [17] = test: Potency index, ratio of dasatinib IC50 to compound IC50 for human MDA-MB-231 cells; format: functional
MDA-MB-231 [18] = test: Antitumor activity against human MDA-MB-231 cells xenografted in SCID mouse assessed as tumor growth inhibition at 10 mg/kg/week, iv administered for 18 days measured every 3 days during compound dosing; format: functional, organism-based
In short: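 SCID mice (5–6 weeks) given subcutaneous injections of 5 ×10^6 MDA-MB-231 cells; at 150–200 mm3 tumors, randomized into 6 groups of 6; oral daily dosing (vehicle 25% PEG400 + 5% DMSO in sterile water), paclitaxel 10 mg/kg/week by tail vein; tumors measured every 3 days, volume = ab²/2; side effects monitored daily.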

Proto-oncogene tyrosine-protein kinase Src, sequence (P12931 2-536 limits assumed): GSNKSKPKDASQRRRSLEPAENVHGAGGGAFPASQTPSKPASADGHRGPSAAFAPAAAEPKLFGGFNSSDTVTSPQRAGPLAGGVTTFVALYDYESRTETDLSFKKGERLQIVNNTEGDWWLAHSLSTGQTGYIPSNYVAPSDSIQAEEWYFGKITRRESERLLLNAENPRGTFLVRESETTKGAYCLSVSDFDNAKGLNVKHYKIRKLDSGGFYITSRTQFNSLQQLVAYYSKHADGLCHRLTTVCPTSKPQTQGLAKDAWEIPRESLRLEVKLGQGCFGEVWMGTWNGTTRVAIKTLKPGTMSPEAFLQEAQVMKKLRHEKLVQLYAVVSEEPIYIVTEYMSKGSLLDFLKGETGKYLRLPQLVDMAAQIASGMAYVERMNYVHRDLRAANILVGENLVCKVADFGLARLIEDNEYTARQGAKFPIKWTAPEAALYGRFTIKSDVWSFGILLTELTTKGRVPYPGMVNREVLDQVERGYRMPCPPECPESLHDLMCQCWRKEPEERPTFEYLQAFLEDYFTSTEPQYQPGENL

IC50 (HepG2) | IC50 (MDA-MB-231 [1]) | IC50 [2] | Compound | further results
> 5000 nM | 145 nM | – | Cc1ccc(C(=O)Nc2ccc(CN3CCN(C)CC3)c(C(F)(F)F)c2)cc1C#Cc1nn(C2CCN(C(=O)OC(C)(C)C)CC2)c2ncnc(N)c12 | –
> 5000 nM | 1220 nM | 1410 nM | CCn1nc(C#Cc2cc(C(=O)Nc3ccc(CN4CCN(C)CC4)c(C(F)(F)F)c3)ccc2C(C)C)c2c(N)ncnc21 | –
1830 nM | 40 nM | 1 nM | Cc1ccc(C(=O)Nc2ccc(CN3CCN(C)CC3)c(Br)c2)cc1C#Cc1nn(C(C)C)c2ncnc(N)c12 | –
> 5000 nM | 56 nM | 2 nM | CCN1CCN(Cc2ccc(NC(=O)c3ccc(C)c(C#Cc4nn(C(C)C)c5ncnc(N)c45)c3)cc2C(F)(F)F)CC1 | –
> 5000 nM | 178 nM | – | Cc1nc(Nc2ncc(C(=O)Nc3c(C)cccc3Cl)s2)cc(N2CCN(CCO)CC2)n1.O [DASATINIB] | Activity (MDA-MB-231 [3]): Active; Activity (MDA-MB-231 [4]): Active; Activity (MDA-MB-231 [5]): Active; TGI (MDA-MB-231 [6]): Active; inhibition (MDA-MB-231 [7]): inactive; inhibition (MDA-MB-231 [8]): Active; Activity (MDA-MB-231 [9]): 6.31%; viability at 0.3 µM (MDA-MB-231 [10]): 90.4%; Activity (MDA-MB-231 [11]): inactive; Activity (MDA-MB-231 [12]): 4.73%; viability at 0.3 µM (MDA-MB-231 [13]): 82.9%; Activity (MDA-MB-231 [14]): 2.64%; Activity (MDA-MB-231 [15]): 9.84%
3540 nM | 57 nM | 2 nM | Cc1ccc(C(=O)Nc2ccc(CN3CCN(C)CC3)c(Cl)c2)cc1C#Cc1nn(C(C)C)c2ncnc(N)c12 | –
> 5000 nM | 418 nM | – | CCc1ccc(C(=O)Nc2ccc(CN3CCN(C)CC3)c(C(F)(F)F)c2)cc1C#Cc1nn(CC)c2ncnc(N)c12 | –
> 5000 nM | 14 nM | – | C=CC(=O)N1CCC(n2nc(C#Cc3cc(C(=O)Nc4ccc(CN5CCN(C)CC5)c(C(F)(F)F)c4)ccc3C)c3c(N)ncnc32)CC1 | –
4640 nM | 321 nM | – | CCn1nc(C#Cc2cc(C(=O)Nc3ccc(CN4CCN(C)CC4)c(C(F)(F)F)c3)ccc2OC)c2c(N)ncnc21 | –
> 5000 nM | 20 nM | – | Cc1ccc(C(=O)Nc2ccc(CN3CCN(C)CC3)c(C(F)(F)F)c2)cc1C#Cc1nn(C)c2ncnc(N)c12 | –
> 5000 nM | 103 nM | – | Cc1ccc(C(=O)Nc2cccc(C(F)(F)F)c2)cc1C#Cc1nn(C(C)C)c2ncnc(N)c12 | –
> 5000 nM | 1520 nM | 21 nM | Cc1ccc(C(=O)Nc2ccc(CN3CCOCC3)c(C(F)(F)F)c2)cc1C#Cc1nn(C(C)C)c2ncnc(N)c12 | –
> 5000 nM | 24 nM | – | CCn1nc(C#Cc2cccc(C(=O)Nc3ccc(CN4CCN(C)CC4)c(C(F)(F)F)c3)c2)c2c(N)ncnc21 | –
> 5000 nM | 52 nM | – | CCn1nc(C#Cc2cc(C(=O)Nc3ccc(CN4CCN(C)CC4)c(C(F)(F)F)c3)ccc2Cl)c2c(N)ncnc21 | –
4700 nM | 270 nM | – | Cc1ccc(C(=O)Nc2ccc(CN3CCN(C)CC3)cc2)cc1C#Cc1nn(C(C)C)c2ncnc(N)c12 | –
> 5000 nM | 69 nM | 2 nM | Cc1ccc(C(=O)Nc2ccc(CN3CCN(C)CC3)c(C(F)(F)F)c2)cc1C#Cc1nn(C(C)C)c2ncnc(N)c12 | Ratio IC50 (MDA-MB-231 [16]): 2.5; Ratio IC50 (MDA-MB-231 [17]): 2.5
> 5000 nM | > 5000 nM | – | CCn1nc(C#Cc2cc(C(=O)Nc3ccc(CN4CCN(C)CC4)c(C(F)(F)F)c3)ccc2O)c2c(N)ncnc21 | –
> 5000 nM | 65 nM | – | Cc1ccc(C(=O)Nc2ccc(CN3CCN(C)CC3)c(C(F)(F)F)c2)cc1C#Cc1nn(C2CCCC2)c2ncnc(N)c12 | –
– | – | – | CC(=O)O[C@H]1C(=O)[C@@]2(C)[C@H]([C@H](OC(=O)c3ccccc3)[C@]3(O)C[C@H](OC(=O)[C@H](O)[C@@H](NC(=O)c4ccccc4)c4ccccc4)C(C)=C1C3(C)C)[C@]1(OC(C)=O)CO[C@@H]1C[C@@H]2O | TGI (MDA-MB-231 [18]): Active
> 5000 nM | 1740 nM | – | CCn1nc(C#Cc2cc(C(=O)Nc3ccc(CN4CCN(C)CC4)c(C(F)(F)F)c3)ccc2F)c2c(N)ncnc21 | –
> 5000 nM | 51 nM | – | COCn1nc(C#Cc2cc(C(=O)Nc3ccc(CN4CCN(C)CC4)c(C(F)(F)F)c3)ccc2C)c2c(N)ncnc21 | –
> 5000 nM | 28 nM | – | Cc1ccc(C(=O)Nc2ccc(CN3CCN(C)CC3)c(C(F)(F)F)c2)cc1C#Cc1nn(C2CCC2)c2ncnc(N)c12 | –
> 5000 nM | 156 nM | – | Cc1ccc(C(=O)Nc2ccc(CN3CCN(C)CC3)c(C(F)(F)F)c2)cc1C#Cc1cnc2cccnn12 [PONATINIB] | –
1770 nM | 50 nM | 4 nM | Cc1ccc(C(=O)Nc2ccc(CN3CCN(CCO)CC3)c(C(F)(F)F)c2)cc1C#Cc1nn(C(C)C)c2ncnc(N)c12 | –

Compound | IC50 (HepG2) | IC50 (MDA-MB-231 [1]) | IC50 [2] | further results
Cc1ccc(C(=O)Nc2ccc(CN3CCN(C)CC3)c(C(F)(F)F)c2)cc1C#Cc1nn(C2CCNCC2)c2ncnc(N)c12 | > 5000 nM | – | 12 nM | –
